Source: PubChem BioAssay AID488910 (Broad Institute, 2010)
Among all 20,000 compounds or so, about 25 (0.1%) were called active.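 The calls were made as follows: active = mean replicate protection from cytokine-induced ATP loss at least 50% and at least 75% of replicates each reaching 50%; inconclusive = meets only one of the two criteria, mean or replicate share; inactive = fails both the mean and replicate share criteria.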 The full list was thinned out, with actives kept by preference.

assay: protection of INS-1E cells from cytokine death, primary screen, ATP luminescence, single point (AID 488910); conditions: INS-1E cytokine-induced death, 48 h, at 10 µM, hits give high values, normalised: neutral wells 0, positive control 100
Method in brief: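 Test system: INS-1E rat cells | Quantity: 8000 cells per well | Medium: Phenol-red-free RPMI with 5% fetal bovine serum | Reagent: Cytokine cocktail of IFN-γ, TNF-α and IL-1β | Doses: One compound concentration, pin transfer | Timing: 48 h co-treatment, 10 min post-lysis read | Technique: Luminescent ATP assay (CellTiter-Glo)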

| SMILES | protection from cytokine-induced ATP loss |
| --- | --- |
| COc1ccc(NC(=O)Nc2ccc3c(c2)CC(=O)N([C@@H](C)CO)C[C@H](C)[C@@H](CN(C)S(=O)(=O)c2cn(C)cn2)O3)cc1 | 14.9% (inactive) |
| C[C@@H]1CN([C@@H](C)CO)C(=O)c2cc(NS(C)(=O)=O)ccc2O[C@@H]1CN(C)C(=O)Nc1ccccc1 | -5.38% (inactive) |
| Cc1ccc(S(=O)(=O)N(C)C[C@@H]2OCCCC[C@@H](C)Oc3ccc(NS(=O)(=O)c4ccccc4)cc3C(=O)N([C@H](C)CO)C[C@@H]2C)cc1 | -4.67% (inactive) |
| COC(=O)CCCCCCC(=O)N/N=C/c1c(OC)cc(O)cc1OC | 3.27% (inactive) |
| CC(C)NC(=O)N(C)C[C@H]1Oc2ccc(NC(=O)Cn3cnnn3)cc2CC(=O)N([C@H](C)CO)C[C@H]1C | -1.35% (inactive) |
| C[C@@H]1CN([C@@H](C)CO)C(=O)c2cccc(NC(=O)Nc3ccccc3)c2O[C@H]1CN(C)Cc1ccccc1 | -11.7% (inactive) |
| C[C@@H]1CN([C@H](C)CO)C(=O)c2cccc(NC(=O)Nc3ccccc3)c2O[C@H]1CN(C)Cc1ccccc1 | 3.52% (inactive) |
| COc1ccc(NC(=O)N(C)C[C@H]2Oc3ccc(NC(=O)Cc4cn(C)c5ccccc45)cc3CC(=O)N([C@@H](C)CO)C[C@H]2C)cc1 | 13.3% (inactive) |
| Cc1ccc(S(=O)(=O)N(C)C[C@@H]2Oc3c(NC(=O)Nc4ccc(F)cc4)cccc3C(=O)N([C@H](C)CO)C[C@H]2C)cc1 | 40.9% (inactive) |
| Cc1noc(C)c1S(=O)(=O)N(C)C[C@@H]1Oc2c(NS(=O)(=O)c3cn(C)cn3)cccc2C(=O)N([C@@H](C)CO)C[C@H]1C | 4.74% (inactive) |
| COc1cc(/C=N/NC(=O)CCCCCCC(=O)Nc2ccccc2O)ccc1O | -6.33% (inactive) |
| Cc1ccc(S(=O)(=O)N(C)C[C@@H]2Oc3c(NS(C)(=O)=O)cccc3C(=O)N([C@@H](C)CO)C[C@H]2C)cc1 | -1.18% (inactive) |
| CC(C)NC(=O)Nc1ccc2c(c1)C(=O)N([C@@H](C)CO)C[C@@H](C)[C@H](CN(C)C(=O)NC1CCCCC1)O2 | 4.32% (inactive) |
| C[C@H](CO)N1C[C@H](C)[C@H](CN(C)Cc2ccncc2)Oc2ccc(NS(=O)(=O)c3cn(C)cn3)cc2C1=O | -2.95% (inactive) |
| COc1ccc(NC(=O)N(C)C[C@H]2Oc3ccc(NC(=O)Nc4ccc5c(c4)OCO5)cc3C(=O)N([C@H](C)CO)C[C@H]2C)cc1 | 3.2% (inactive) |
| COc1ccc(S(=O)(=O)N(C)C[C@H]2Oc3ccc(NC(=O)Nc4c(C)noc4C)cc3CC(=O)N([C@@H](C)CO)C[C@H]2C)cc1 | 6.69% (inactive) |
| C[C@H]1CN([C@@H](C)CO)C(=O)Cc2cc(NS(=O)(=O)c3cccs3)ccc2O[C@@H]1CN(C)S(=O)(=O)c1cn(C)cn1 | 6.75% (inactive) |
| C[C@@H]1CN([C@@H](C)CO)C(=O)c2cc(NS(=O)(=O)c3ccc(Cl)cc3)ccc2O[C@H]1CN(C)C(=O)Nc1ccc(C(F)(F)F)cc1 | -4.38% (inactive) |
| CC(C)NC(=O)Nc1ccc2c(c1)CC(=O)N([C@H](C)CO)C[C@@H](C)[C@@H](CN(C)C(=O)Nc1ccc3c(c1)OCO3)O2 | 9.22% (inactive) |

| SMILES | protection from cytokine-induced ATP loss |
| --- | --- |
| C[C@@H]1CN([C@H](C)CO)C(=O)Cc2cc(NC(=O)Nc3cccc4ccccc34)ccc2O[C@@H]1CN(C)Cc1ccc(C(F)(F)F)cc1 | -18.8% (inactive) |
| O=C(N/N=C/c1c[nH]c2ccccc12)c1ccccc1O | -18.7% (inactive) |
| C[C@H]1CN([C@@H](C)CO)C(=O)c2cccc(NC(=O)C3CCOCC3)c2O[C@H]1CN(C)S(C)(=O)=O | 10.3% (inactive) |
| O=C(O)CCCCCC(=O)N/N=C/c1ccco1 | 17.1% (inactive) |
| COc1ccc(S(=O)(=O)Nc2ccc3c(c2)CC(=O)N([C@@H](C)CO)C[C@@H](C)[C@@H](CN(C)C(=O)Nc2c(C)noc2C)O3)cc1 | 9.17% (inactive) |
| Cc1ccc(S(=O)(=O)Nc2ccc3c(c2)C(=O)N([C@@H](C)CO)C[C@@H](C)[C@H](CN(C)CC2CC2)O3)cc1 | -3.86% (inactive) |
| C[C@H]1CN([C@@H](C)CO)C(=O)c2cccc(NC(=O)C3CCCCC3)c2O[C@H]1CN(C)C(=O)NC1CCCCC1 | 6.52% (inactive) |
| COc1ccc(NC(=O)Nc2ccc3c(c2)C(=O)N([C@H](C)CO)C[C@H](C)[C@@H](CN(C)C(=O)Nc2ccc4c(c2)OCO4)O3)cc1 | 3.11% (inactive) |
| C[C@@H]1CN([C@@H](C)CO)C(=O)c2cccc(NS(=O)(=O)c3ccc(Cl)cc3)c2O[C@@H]1CN(C)Cc1ccccc1 | -3.08% (inactive) |
| C[C@H](CO)N1C[C@H](C)[C@@H](CN(C)Cc2ccc(C(=O)Nc3ccccc3N)cc2)Oc2c(NC(=O)C3CC3)cccc2C1=O | -6.93% (inactive) |
| Cc1noc(C)c1NC(=O)Nc1cccc2c1O[C@H](CN(C)C(=O)Nc1ccccc1)[C@@H](C)CN([C@H](C)CO)C2=O | 6.69% (inactive) |
| Cc1ccc(S(=O)(=O)Nc2ccc3c(c2)C(=O)N([C@H](C)CO)C[C@H](C)[C@@H](CN(C)C(=O)Nc2ccc4c(c2)OCO4)OCCCC[C@@H](C)O3)cc1 | -3.08% (inactive) |
| CC(C)NC(=O)Nc1ccc2c(c1)C(=O)N([C@@H](C)CO)C[C@H](C)[C@@H](CN(C)S(C)(=O)=O)O2 | 2.67% (inactive) |
| Cc1ccc(S(=O)(=O)N(C)C[C@@H]2Oc3ccc(N(C)C)cc3C(=O)N([C@@H](C)CO)C[C@H]2C)cc1 | -1.09% (inactive) |
| C[C@@H]1CN([C@H](C)CO)C(=O)c2cccc(NC(=O)c3cnccn3)c2O[C@@H]1CN(C)Cc1ccncc1 | 3.26% (inactive) |
| C[C@H]1CN([C@@H](C)CO)C(=O)Cc2cc(NC(=O)NC3CCCCC3)ccc2O[C@@H]1CN(C)Cc1ccc(Oc2ccccc2)cc1 | -49.9% (inactive) |
| Cc1ccc(S(=O)(=O)Nc2ccc3c(c2)CC(=O)N([C@@H](C)CO)C[C@H](C)[C@H](CN(C)Cc2ccccc2)O3)cc1 | 12.2% (inactive) |
| C[C@@H]1CN([C@H](C)CO)C(=O)Cc2cc(NC(=O)Cn3cnnn3)ccc2O[C@H]1CN(C)Cc1ccc(Cl)c(Cl)c1 | 4.05% (inactive) |
| C[C@@H]1CN([C@H](C)CO)C(=O)Cc2cc(NS(=O)(=O)c3cccs3)ccc2O[C@@H]1CN(C)Cc1ccc(C(=O)O)cc1 | 5.4% (inactive) |

| SMILES | protection from cytokine-induced ATP loss |
| --- | --- |
| COC(=O)CCCCCCC(=O)N/N=C/c1ccc(O)c(OC)c1 | 9.74% (inactive) |
| CC(C)NC(=O)Nc1ccc2c(c1)C(=O)N([C@@H](C)CO)C[C@@H](C)[C@H](CN(C)Cc1ccc(Cl)c(Cl)c1)O2 | -9.43% (inactive) |
| Cc1ccc(S(=O)(=O)N(C)C[C@H]2Oc3c(NS(=O)(=O)c4cccs4)cccc3C(=O)N([C@@H](C)CO)C[C@@H]2C)cc1 | -3.52% (inactive) |
| C[C@H]1CN([C@@H](C)CO)C(=O)c2cc(NS(=O)(=O)c3ccc(Cl)cc3)ccc2O[C@H]1CN(C)Cc1ccc(Oc2ccccc2)cc1 | -11.4% (inactive) |
| C[C@@H]1CN([C@@H](C)CO)C(=O)c2cc(NS(=O)(=O)c3ccccc3)ccc2O[C@@H]1CN(C)Cc1ccc(C(=O)O)cc1 | 5.28% (inactive) |
| C[C@@H]1CN([C@H](C)CO)C(=O)Cc2cc(NC(=O)CCN3CCOCC3)ccc2O[C@@H]1CN(C)S(C)(=O)=O | 3.88% (inactive) |
| C[C@@H]1CCCCO[C@@H](CN(C)CC2CC2)[C@@H](C)CN([C@H](C)CO)C(=O)c2cc(NC(=O)Nc3cccc4ccccc34)ccc2O1 | -7.95% (inactive) |
| Cc1ccc(S(=O)(=O)N(C)C[C@@H]2Oc3ccc(NC(=O)c4ccncc4)cc3CC(=O)N([C@H](C)CO)C[C@H]2C)cc1 | -0.881% (inactive) |
| C[C@@H]1CN([C@H](C)CO)C(=O)c2cc(NC(=O)CCCCCC(=O)Nc3ccccc3N)ccc2O[C@@H]1CN(C)Cc1ccncc1 | 6.45% (inactive) |
| O=C(NO)c1cccc(C(=O)N/N=C/c2c(F)c(F)c(F)c(F)c2F)c1 | -2.52% (inactive) |
| Cc1ccc(S(=O)(=O)N(C)C[C@@H]2Oc3ccc(NC(=O)Nc4ccc5c(c4)OCO5)cc3C(=O)N([C@@H](C)CO)C[C@@H]2C)cc1 | 20.1% (inactive) |
| COc1ccc(NC(=O)N(C)C[C@@H]2Oc3ccc(NC(=O)Cn4cnnn4)cc3C(=O)N([C@H](C)CO)C[C@@H]2C)cc1 | 6.28% (inactive) |
| Cc1noc(C)c1NC(=O)Nc1ccc2c(c1)C(=O)N([C@H](C)CO)C[C@H](C)[C@H](CN(C)Cc1ccc(Oc3ccccc3)cc1)O2 | -15.9% (inactive) |
| Cc1noc(C)c1NC(=O)Nc1ccc2c(c1)C(=O)N([C@H](C)CO)C[C@@H](C)[C@@H](CN(C)Cc1ccccc1)O2 | 2.87% (inactive) |
| C[C@H]1CN([C@@H](C)CO)C(=O)c2cccc(NC(=O)Nc3ccccc3)c2O[C@H]1CN(C)C(=O)Nc1cccc2ccccc12 | 6.53% (inactive) |
| C[C@H]1CN([C@@H](C)CO)C(=O)c2cccc(NC(=O)c3ccncc3)c2O[C@@H]1CN(C)C | 7.37% (inactive) |
| Cc1noc(C)c1NC(=O)N(C)C[C@@H]1Oc2ccc(NS(=O)(=O)c3ccc(Cl)cc3)cc2C(=O)N([C@@H](C)CO)C[C@H]1C | 5.78% (inactive) |
| C[C@@H]1CN([C@@H](C)CO)C(=O)Cc2cc(NC(=O)Cn3cnnn3)ccc2O[C@@H]1CN(C)S(=O)(=O)c1cn(C)cn1 | 10.1% (inactive) |
